UPR CHOP act – activators of apoptotic CHOP UPR arm, primary screen, cell-based, CHO-CHOP luciferase reporter, luminescence, uHTS; UPR activation; percent of tunicamycin response over DMSO baseline; activation, % at 10 µM; 0.34% of 330,000 active;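 active = at 10 µM dose, activation of 40% or more, normalized to positive control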
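Test system: CHO-CHOP cells, stable luciferase reporter of PERK-eIF2a-CHOP signalling | Quantity: 500 CHO-CHOP cells per well | Buffer or medium: F12 plus 10% serum | Compound dosing: 10 µM single point, 0.5% DMSO | Schedule: 6 h compound treatment, 37 °C | Signal: Luciferase luminescence | Control set: Tunicamycin high control, DMSO low control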
XBP1 UPR activ – activators of adaptive XBP1 UPR arm, primary screen, cell-based, CHO-XBP1 luciferase reporter, luminescence, uHTS; IRE1-XBP1 UPR activation; percent of tunicamycin response, DMSO as zero; activation, % at 20 µM; 0.33% of 330,000 active; AID 463104, 2010;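 active = versus positive control, 20 µM dose yields 30% or more activation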
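incubation = overnight seeding at 37 °C, 6 h compound treatment at 37 °C | assay system = CHO-XBP1 cells stably carrying IRE1-XBP1-driven luciferase reporter | input = 1000 cells per well | detection = luciferase luminescence | dosing = single point, 20 µM final compound, 1% DMSO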
TMEM16A inh – TMEM16A chloride channel inhibitors, primary screen, cell-based, HTS; HEK293 TMEM16A/YFP iodide influx fluorescence, ionomycin; normalized B-score (activity score, 25-100; higher = stronger inhibition) at 10 µM; 1.2% of 310,000 active;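 active = ratio plate-corrected score three or more library SD toward inhibition, starting fluorescence score within five deviations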;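 note: score derived from kinetic fluorescence span divided by baseline fluorescence per well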
Target sequence (Q8BHY3 whole entry, looked up): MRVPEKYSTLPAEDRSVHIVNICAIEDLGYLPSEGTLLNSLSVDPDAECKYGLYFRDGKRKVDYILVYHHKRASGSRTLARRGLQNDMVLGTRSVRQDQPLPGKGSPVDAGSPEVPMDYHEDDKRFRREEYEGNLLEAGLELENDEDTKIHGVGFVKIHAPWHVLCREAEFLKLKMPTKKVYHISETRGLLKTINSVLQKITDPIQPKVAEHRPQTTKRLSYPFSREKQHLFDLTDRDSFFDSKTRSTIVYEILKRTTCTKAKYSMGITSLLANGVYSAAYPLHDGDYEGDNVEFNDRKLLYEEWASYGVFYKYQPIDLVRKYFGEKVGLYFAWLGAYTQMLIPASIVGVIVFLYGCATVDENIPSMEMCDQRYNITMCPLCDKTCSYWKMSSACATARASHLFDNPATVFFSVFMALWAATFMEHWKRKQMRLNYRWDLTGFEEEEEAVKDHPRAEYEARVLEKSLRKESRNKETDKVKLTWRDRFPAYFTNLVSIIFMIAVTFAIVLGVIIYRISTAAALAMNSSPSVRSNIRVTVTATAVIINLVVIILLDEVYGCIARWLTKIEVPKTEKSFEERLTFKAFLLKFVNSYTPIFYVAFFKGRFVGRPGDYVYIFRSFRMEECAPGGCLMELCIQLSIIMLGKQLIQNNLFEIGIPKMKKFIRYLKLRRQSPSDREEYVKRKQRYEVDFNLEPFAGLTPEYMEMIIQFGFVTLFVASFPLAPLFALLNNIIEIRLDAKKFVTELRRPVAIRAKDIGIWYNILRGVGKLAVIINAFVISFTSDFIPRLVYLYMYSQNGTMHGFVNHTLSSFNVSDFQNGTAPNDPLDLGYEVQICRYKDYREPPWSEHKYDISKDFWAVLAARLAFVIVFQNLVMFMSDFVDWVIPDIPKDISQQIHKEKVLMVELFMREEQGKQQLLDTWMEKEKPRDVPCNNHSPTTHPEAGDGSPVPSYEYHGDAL
ANO1 activ – TMEM16A chloride channel activators or potentiators, primary screen, cell-based, HTS; Anoctamin-1 (Mus musculus), Q8BHY3; HEK293 TMEM16A/YFP-H148Q/I152L, iodide quench fluorescence; hits give low values; B-score at 10 µM; 0.3% of 340,000 active;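 active = fluorescence-ratio B-score plate-corrected deviation score at least 3 library SD below zero, with starting fluorescence score within 5 deviations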;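 note: channel opened by trigger with iodide after compound preincubation; score built on the fluorescence ratio of max minus min over baseline; more negative score means more quench and so TMEM16A activation or potentiation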
CHOP inh – inhibitors of CHOP promoter induction, primary screen, cell-based, unfolded protein response, luciferase reporter; inhibition, % at 10 µM; 3.8% of 220,000 active; AID 2732, 2010; CHO-K1 CHOP-promoter luciferase, tunicamycin-induced, 15-18 h;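 active = compounds that reduced the stress-induced luciferase reporter signal by more than about 70% of percent inhibition, limit read from the data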
Lipid droplet – inhibitors of hepatocyte lipid droplet formation, primary screen, imaging, high-throughput imaging, BODIPY stain; inhibition, % at 6.5 µM; 0.4% of 240,000 active; AML12 mouse hepatocytes, oleate lipid droplets;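 active = lipid droplet intensity inhibited by at least 50%, with more than 500 cells counted; inconclusive = wells with under 300 cells, treated as cytotoxic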
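Assay system: AML12 hepatocytes (mouse) / Also added: 100 µM oleic acid challenge / Times: overnight treatment with compound plus oleate / Detection: high-content imaging of BODIPY-stained droplets and DAPI nuclei / Evaluation: % inhibition of lipid droplet signal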
Large screens that a line does not name were inactive. The list is not random: actives were taken first. Their share in the collection is about 4.2%.

CCC(=O)NC(c1cccs1)c1ccc2cccnc2c1O (centres undefined)	CHOP inh 86
COc1ccc(C)cc1-n1c(SCC(=O)NC2CC2)nc2ccccc2c1=O	none (no result: TMEM16A inh, CHOP inh, Lipid droplet)
CC(C)(C)c1ccc(-n2nc(C(N)=O)c(O)cc2=O)cc1	none
O=C(CN1CCN(S(=O)(=O)c2ccc(C(F)(F)F)cc2)CC1)N1CCNC1=O	none (no result: TMEM16A inh, CHOP inh, Lipid droplet)
Cc1cc(C)cc(NC(=O)Nc2c(Br)cnn2C)c1	none (no result: CHOP inh)
COC(=O)c1sccc1N/N=C/c1cccc(OC)c1O	CHOP inh 83
COc1ccc(-n2c(SCC(=O)NCC3CCCO3)nc3ccccc32)cc1 (centres undefined)	none
Cc1ccccc1Oc1cc(NC(=O)CCCn2nc(C)c([N+](=O)[O-])c2C)cc([N+](=O)[O-])c1	CHOP inh 91
Cc1ccc(C2CC(=O)C=C(Nc3ccc(Cl)cc3)C2)cc1 (centres undefined)	CHOP inh 73
COc1cccc(C(=O)NCCS(=O)(=O)NCCCc2ccccc2)c1	none (no result: CHOP inh, Lipid droplet)
Cc1nn2c(N)c(C#N)cnc2c1-c1ccccc1	none (no result: Lipid droplet)
Cc1ccc(-c2n[nH]c(=S)n2/N=C/C=C/c2ccccc2[N+](=O)[O-])cc1	none
Cc1ccsc1C(=O)Nc1cc(Cl)ccc1-n1cncn1	none (no result: UPR CHOP act, XBP1 UPR activ, TMEM16A inh, CHOP inh, Lipid droplet)
COc1ccc(NC(=O)CSCC(=O)NCc2ccco2)cc1	none (no result: CHOP inh, Lipid droplet)
O=C(CNS(=O)(=O)c1ccc(Br)cc1)Nc1ccc2c(c1)OCCO2	none (no result: TMEM16A inh, CHOP inh)
CCOC(=O)c1c(C)oc2cc(Br)c(OC(C)C(=O)OCC)cc12 (centres undefined)	TMEM16A inh 25 (no result: Lipid droplet)
Cc1cccc(CS(=O)(=O)c2ncc(Cl)c(C(=O)Nc3c(C)cccc3C)n2)c1	none (no result: CHOP inh)
CC1CCN(C2=C(NS(=O)(=O)c3ccccc3)C(=O)c3ccccc3C2=O)CC1	none
O=C1NN(c2ccccc2)C(=O)/C1=C/c1ccc(-c2ccc(C(=O)O)cc2)o1	none (no result: CHOP inh)
Cc1cc(C(=O)N/N=C/c2ccco2)n[nH]1	none
COc1ccccc1/C=C/C(=O)/C=C/c1ccccc1O	CHOP inh 101 (no result: UPR CHOP act, XBP1 UPR activ, TMEM16A inh)
O=C(N/N=C/c1cc(Cl)ccc1O)C(=O)Nc1ccccc1OC(F)(F)C(F)F	CHOP inh 78 (no result: UPR CHOP act, XBP1 UPR activ)
COc1ccc(-n2c(SCC(=O)Nc3sc4c(c3C#N)CCCC4)nnc2-c2ccccc2OC)cc1	none
CN1C(=O)N(CC(=O)Nc2sccc2C(N)=O)C(=O)C12CCCCC2	none (no result: TMEM16A inh, CHOP inh, Lipid droplet)
COc1ccc2cc3c(N)nn(C(=O)c4ccccc4Cl)c3nc2c1	CHOP inh 77
COc1ccc(-c2cc(C(F)(F)F)nc(SCC(=O)NCc3cccs3)n2)cc1	CHOP inh 70
CCOC(=O)CSC1=C(C#N)C(=O)NC(c2ccc(OC)c(OC)c2)S1 (centres undefined)	TMEM16A inh 25 (no result: Lipid droplet)
Cc1ccc(NC(=S)N(Cc2ccc(Cl)cc2)Cc2ccc(C(=O)O)cc2)cc1Cl	TMEM16A inh 25
CC1CCN(C2=C(NS(=O)(=O)c3ccc(Cl)cc3)C(=O)c3ccccc3C2=O)CC1	Lipid droplet 70
CCN1C(N(C)C)=NC[C@@H]1Cc1ccccc1	none (no result: CHOP inh, Lipid droplet)
COc1ccc(CCC(=O)Nc2cccc(S(=O)(=O)N3CCCCCC3)c2)cc1OC	none (no result: TMEM16A inh, CHOP inh, Lipid droplet)
Cn1c(O)c(C2=c3ccccc3=NC2=O)[nH]c1=S	CHOP inh 84.3
COC(=O)Cc1[nH]n(-c2nc3ccccc3s2)c(=O)c1C(C)=Nc1ccc(C)cc1	CHOP inh 107
O=C(NCCOc1nc(N2CCCCC2)nc(N2CCCCC2)n1)Nc1ccccc1	none
CCC(C)(C)C1CCC2(CC1)NC(=O)N(CC(=O)NCCc1ccc(OC)c(OC)c1)C2=O (centres undefined)	none (no result: TMEM16A inh, CHOP inh, Lipid droplet)
Oc1oc(-c2cccc3ccccc23)nc1/C=N/c1nccs1	CHOP inh 90
O=[N+]([O-])c1cccnc1SCc1ccccc1	none (no result: ANO1 activ, CHOP inh, Lipid droplet)
N#Cc1c(N2CCN(C(=O)c3ccccc3Cl)CC2)nc(-c2ccccc2)c2c1CCCC2	none (no result: Lipid droplet)
COc1ccccc1C(c1nnnn1C1CCCC1)N1CCN2CCCC2C1 (centres undefined)	ANO1 activ -11.5 (no result: Lipid droplet)
Cc1cccc2nc(COc3ccc(-c4ccccc4)cc3)cn12	TMEM16A inh 100 (no result: ANO1 activ)
CC(=O)c1c(COC(=O)c2cccnc2)nc2ccccc2[n+]1[O-]	ANO1 activ -8.8 (no result: Lipid droplet)
COc1cc(/C=N\Nc2ccc([N+](=O)[O-])cc2)ccc1OCC(=O)Nc1ccc(C)c(C)c1	CHOP inh 78 (no result: UPR CHOP act, XBP1 UPR activ, TMEM16A inh, Lipid droplet)
Cc1cccc(C(=O)CC(=O)c2cc(Cl)ccc2O)c1	CHOP inh 108
Cc1cc(C)c(C#N)c(SCC(=O)OC2CCCCC2)n1	CHOP inh 77
COCCNC(=O)COC(=O)c1[nH]c(C)c(C(C)=O)c1C	TMEM16A inh 100
CN(C)CCCNc1cc(O)c2ncccc2c1	none (no result: TMEM16A inh, CHOP inh, Lipid droplet)
CCCS(=O)(=O)N1CCN(C2Cc3ccccc3C2)CC1	ANO1 activ -13
Cc1cc(C)c(S(=O)(=O)c2c(C)cccc2C)c(OCC(C)C)n1	CHOP inh 74
Cc1sc(NC(=O)CSc2nnc(COc3ccccc3)n2C)c(C#N)c1C	none
COc1cc(OC)cc(N(C(=O)c2ccco2)C(C(=O)NC2CCCC2)c2ccc(N3CCOCC3)cc2)c1 (centres undefined)	Lipid droplet inconclusive (no result: CHOP inh)
COc1ccc(CCNC(=O)c2ccc(CN3CCC(Cc4ccccc4)CC3)cc2)cc1OC	ANO1 activ -6.9
O=C(O)CCCC[C@@H]1CCSS1	none (no result: UPR CHOP act, XBP1 UPR activ, TMEM16A inh, ANO1 activ, Lipid droplet)
Cc1cc(SC(C)C(=O)NCC(=O)Nc2ccc(F)c(F)c2F)nc2ccccc12 (centres undefined)	none
COC(=O)CN1C(=S)N(c2ccc(F)cc2)C(=O)C1CC(=O)Nc1ccc(OC)cc1 (centres undefined)	none
O=C(COC(=O)C1CC1)NC(=O)c1ccccc1	none (no result: TMEM16A inh, CHOP inh, Lipid droplet)
O=C(c1ccc(CSc2nc3ccncc3[nH]2)cc1)N1CCCCC1	none (no result: Lipid droplet)
Cc1ccc2c(c1)c1c(n2CC(O)CNC(CO)(CO)CO)CCCC1 (centres undefined)	none (no result: Lipid droplet)
Oc1ccc(/C=N/N(Cc2ccccc2)c2ccccc2)c(O)c1O	CHOP inh 80 (no result: UPR CHOP act, XBP1 UPR activ, TMEM16A inh)
